The source of these data is ChEMBL document CHEMBL2417369, “Synthesis and evaluation of heteroaryl substituted diazaspirocycles as scaffolds to probe the ATP-binding site of protein kinases” (Bioorg Med Chem, 2013).

Molecules are shown by their SMILES.

Broadly, the IC50 is the concentration needed to halve the response being measured. A lower IC50 goes with inhibition by little substance. The inhibition is the share of the control response that was lost under treatment.

In experiment [1] the target is T1, Serine/threonine-protein kinase Chk1 (Homo sapiens, UniProt O14757).
T1 sequence (O14757 whole entry): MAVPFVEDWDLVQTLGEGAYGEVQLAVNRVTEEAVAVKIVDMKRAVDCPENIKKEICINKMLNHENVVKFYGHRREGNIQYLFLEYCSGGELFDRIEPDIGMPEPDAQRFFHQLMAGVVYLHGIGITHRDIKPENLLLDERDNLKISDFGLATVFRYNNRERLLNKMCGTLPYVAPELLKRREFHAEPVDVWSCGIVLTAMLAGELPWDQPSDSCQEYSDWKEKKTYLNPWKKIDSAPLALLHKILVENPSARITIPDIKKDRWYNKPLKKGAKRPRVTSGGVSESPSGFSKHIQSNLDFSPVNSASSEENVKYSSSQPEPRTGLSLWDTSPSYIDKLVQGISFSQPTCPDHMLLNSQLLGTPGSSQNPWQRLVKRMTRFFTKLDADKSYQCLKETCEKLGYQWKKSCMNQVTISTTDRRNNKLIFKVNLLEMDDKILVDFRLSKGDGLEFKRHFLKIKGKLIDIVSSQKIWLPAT
The experiment in a line: Inhibition of CHK1 (unknown origin) by Z'-Lyte assay. The procedure, abridged:
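CHK1 IC50 was obtained by titration in the Z'-Lyte assay format, run as an outsourced screening service.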

Experiment [2] concerns the target T2, Aurora kinase C (Homo sapiens) (UniProt Q9UQB9).
T2 sequence (whole entry): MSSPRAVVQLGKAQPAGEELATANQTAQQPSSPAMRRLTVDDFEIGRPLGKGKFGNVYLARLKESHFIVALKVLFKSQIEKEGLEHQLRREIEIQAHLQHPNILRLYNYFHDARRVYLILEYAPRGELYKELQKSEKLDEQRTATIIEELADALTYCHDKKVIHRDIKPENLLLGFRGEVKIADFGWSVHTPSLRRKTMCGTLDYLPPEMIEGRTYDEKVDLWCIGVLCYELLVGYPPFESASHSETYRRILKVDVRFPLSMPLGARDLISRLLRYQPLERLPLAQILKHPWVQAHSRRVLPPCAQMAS
The experiment in a line: Inhibition of AURC (unknown origin) at 30 uM by microfluidic mobility shift assay relative to control. The procedure, abridged: (§1)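 Single-point screen at 30 µM test compound across a 24-kinase panel in a microfluidic assay format. ATP was set near each enzyme's Km,[ATP]. […] The pan-AGC inhibitor H-89 served as an internal control on every assay plate.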

For experiment [3], the target named is Calcium/calmodulin-dependent protein kinase type II subunit beta (Homo sapiens) (UniProt Q13554). The experiment in a line: Inhibition of CAMK2beta (unknown origin) at 30 uM by microfluidic mobility shift assay relative to control. The gist of the method:
as §1

The target in experiment [4] is Tyrosine-protein kinase ABL2 (Homo sapiens) (UniProt P42684). Description: Inhibition of ARG (unknown origin) at 30 uM by microfluidic mobility shift assay relative to control. The gist of the method: as §1
Experiment [5] concerns the target T3, Serine/threonine-protein kinase Sgk2 (Homo sapiens) (UniProt Q9HBY8).
T3 sequence (whole entry): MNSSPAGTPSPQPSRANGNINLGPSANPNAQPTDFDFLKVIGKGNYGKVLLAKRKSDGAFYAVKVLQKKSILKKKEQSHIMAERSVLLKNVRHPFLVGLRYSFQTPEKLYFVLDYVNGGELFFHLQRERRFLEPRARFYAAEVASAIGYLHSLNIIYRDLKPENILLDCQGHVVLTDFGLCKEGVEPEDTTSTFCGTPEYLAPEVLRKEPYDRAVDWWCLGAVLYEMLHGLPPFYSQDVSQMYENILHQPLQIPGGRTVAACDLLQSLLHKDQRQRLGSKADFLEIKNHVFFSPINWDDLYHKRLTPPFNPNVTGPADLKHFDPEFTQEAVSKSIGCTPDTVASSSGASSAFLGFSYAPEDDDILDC
Description: Inhibition of SGK2 (unknown origin) at 30 uM by microfluidic mobility shift assay relative to control. The gist of the method:
(§2)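 Single-point screen against a 24-kinase panel in a commercial microfluidic assay format. Compounds were tested at 30 µM, with ATP at approximately the Km,[ATP] of each enzyme. H-89 was included on each assay plate as an internal control.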

For experiment [6], the target named is T4, Cytoplasmic tyrosine-protein kinase BMX (Homo sapiens) (UniProt P51813).
T4 sequence (whole entry): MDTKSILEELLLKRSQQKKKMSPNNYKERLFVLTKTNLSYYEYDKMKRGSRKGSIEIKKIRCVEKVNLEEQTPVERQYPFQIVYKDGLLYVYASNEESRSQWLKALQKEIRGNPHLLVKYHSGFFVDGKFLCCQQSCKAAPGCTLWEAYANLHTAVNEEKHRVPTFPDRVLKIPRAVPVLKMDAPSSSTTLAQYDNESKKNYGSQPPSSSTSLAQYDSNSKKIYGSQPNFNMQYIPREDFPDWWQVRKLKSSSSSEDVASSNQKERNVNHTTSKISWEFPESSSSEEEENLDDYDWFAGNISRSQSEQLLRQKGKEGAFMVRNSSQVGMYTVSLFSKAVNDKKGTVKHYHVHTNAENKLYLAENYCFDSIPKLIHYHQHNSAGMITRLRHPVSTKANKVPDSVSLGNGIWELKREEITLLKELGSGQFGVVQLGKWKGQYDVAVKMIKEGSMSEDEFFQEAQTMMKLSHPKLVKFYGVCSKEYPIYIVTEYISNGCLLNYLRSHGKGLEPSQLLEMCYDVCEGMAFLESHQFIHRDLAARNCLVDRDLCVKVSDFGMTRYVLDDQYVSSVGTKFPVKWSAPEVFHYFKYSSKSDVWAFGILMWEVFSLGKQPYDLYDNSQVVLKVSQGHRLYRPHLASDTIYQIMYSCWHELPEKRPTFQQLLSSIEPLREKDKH
Description: Inhibition of BMX (unknown origin) at 30 uM by microfluidic mobility shift assay relative to control. The procedure, abridged: as §1

Experiment [7] concerns the target Tyrosine-protein kinase Fer (Homo sapiens) (UniProt P16591). Description: Inhibition of FER (unknown origin) at 30 uM by microfluidic mobility shift assay relative to control. The procedure, abridged: as §1
For experiment [8], the target named is T5, MAP kinase-activated protein kinase 5 (Homo sapiens) (UniProt Q8IW41).
T5 sequence (whole entry): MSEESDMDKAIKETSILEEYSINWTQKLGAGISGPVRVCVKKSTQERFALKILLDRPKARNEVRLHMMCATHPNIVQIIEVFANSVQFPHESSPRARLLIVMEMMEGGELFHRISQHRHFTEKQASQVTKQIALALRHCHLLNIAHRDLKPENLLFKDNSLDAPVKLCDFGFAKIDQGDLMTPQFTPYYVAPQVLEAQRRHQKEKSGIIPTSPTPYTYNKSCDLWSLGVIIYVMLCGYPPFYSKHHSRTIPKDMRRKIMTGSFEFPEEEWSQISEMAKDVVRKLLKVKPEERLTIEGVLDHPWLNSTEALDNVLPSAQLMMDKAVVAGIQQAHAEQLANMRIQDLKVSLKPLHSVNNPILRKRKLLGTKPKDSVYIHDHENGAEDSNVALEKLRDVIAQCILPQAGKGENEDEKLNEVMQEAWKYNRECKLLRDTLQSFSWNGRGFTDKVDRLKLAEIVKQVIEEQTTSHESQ
Description: Inhibition of PRAK (unknown origin) at 30 uM by microfluidic mobility shift assay relative to control. The gist of the method:
as §2

Calcium/calmodulin-dependent protein kinase type II subunit beta (Homo sapiens), sequence (Q13554 whole entry): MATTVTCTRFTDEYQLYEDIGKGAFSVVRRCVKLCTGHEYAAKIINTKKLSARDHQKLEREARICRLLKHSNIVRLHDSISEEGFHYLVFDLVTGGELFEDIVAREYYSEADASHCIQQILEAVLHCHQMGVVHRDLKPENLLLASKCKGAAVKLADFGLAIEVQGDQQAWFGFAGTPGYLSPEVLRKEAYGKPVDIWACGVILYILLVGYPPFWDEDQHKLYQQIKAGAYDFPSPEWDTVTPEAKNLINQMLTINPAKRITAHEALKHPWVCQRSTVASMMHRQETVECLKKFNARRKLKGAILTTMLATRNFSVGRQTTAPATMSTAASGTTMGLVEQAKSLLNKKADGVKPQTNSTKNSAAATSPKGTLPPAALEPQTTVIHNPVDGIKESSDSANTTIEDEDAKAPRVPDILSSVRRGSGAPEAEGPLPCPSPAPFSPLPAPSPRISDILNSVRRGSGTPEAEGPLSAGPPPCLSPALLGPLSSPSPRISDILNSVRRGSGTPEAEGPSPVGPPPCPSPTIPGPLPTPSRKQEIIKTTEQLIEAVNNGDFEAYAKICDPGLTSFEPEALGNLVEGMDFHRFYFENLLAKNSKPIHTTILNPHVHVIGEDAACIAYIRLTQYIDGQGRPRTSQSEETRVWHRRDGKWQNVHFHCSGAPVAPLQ
Tyrosine-protein kinase Fer (Homo sapiens), sequence (P16591 whole entry, looked up): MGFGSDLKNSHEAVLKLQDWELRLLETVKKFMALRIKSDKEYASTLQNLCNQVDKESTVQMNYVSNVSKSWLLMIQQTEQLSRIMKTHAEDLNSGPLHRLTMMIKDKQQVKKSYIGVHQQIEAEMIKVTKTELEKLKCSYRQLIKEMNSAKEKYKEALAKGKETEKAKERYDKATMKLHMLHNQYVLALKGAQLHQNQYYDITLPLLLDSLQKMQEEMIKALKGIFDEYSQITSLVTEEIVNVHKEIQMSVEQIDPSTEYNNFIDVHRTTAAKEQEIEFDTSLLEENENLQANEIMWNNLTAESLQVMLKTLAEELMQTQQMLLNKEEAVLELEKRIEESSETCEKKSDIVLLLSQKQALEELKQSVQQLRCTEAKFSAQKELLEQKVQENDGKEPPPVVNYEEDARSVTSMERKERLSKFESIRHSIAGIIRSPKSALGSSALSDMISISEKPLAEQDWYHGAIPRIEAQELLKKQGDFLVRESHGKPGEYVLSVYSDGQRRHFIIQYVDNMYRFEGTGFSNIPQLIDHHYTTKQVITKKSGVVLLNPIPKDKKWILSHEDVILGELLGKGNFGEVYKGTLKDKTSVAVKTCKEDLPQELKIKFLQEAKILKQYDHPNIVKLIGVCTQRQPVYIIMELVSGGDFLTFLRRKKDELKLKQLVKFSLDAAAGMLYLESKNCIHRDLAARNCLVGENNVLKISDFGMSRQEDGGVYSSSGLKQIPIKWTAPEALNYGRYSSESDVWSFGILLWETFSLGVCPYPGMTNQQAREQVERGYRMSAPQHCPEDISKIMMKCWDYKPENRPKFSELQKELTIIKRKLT
Tyrosine-protein kinase ABL2 (Homo sapiens), sequence (P42684 whole entry): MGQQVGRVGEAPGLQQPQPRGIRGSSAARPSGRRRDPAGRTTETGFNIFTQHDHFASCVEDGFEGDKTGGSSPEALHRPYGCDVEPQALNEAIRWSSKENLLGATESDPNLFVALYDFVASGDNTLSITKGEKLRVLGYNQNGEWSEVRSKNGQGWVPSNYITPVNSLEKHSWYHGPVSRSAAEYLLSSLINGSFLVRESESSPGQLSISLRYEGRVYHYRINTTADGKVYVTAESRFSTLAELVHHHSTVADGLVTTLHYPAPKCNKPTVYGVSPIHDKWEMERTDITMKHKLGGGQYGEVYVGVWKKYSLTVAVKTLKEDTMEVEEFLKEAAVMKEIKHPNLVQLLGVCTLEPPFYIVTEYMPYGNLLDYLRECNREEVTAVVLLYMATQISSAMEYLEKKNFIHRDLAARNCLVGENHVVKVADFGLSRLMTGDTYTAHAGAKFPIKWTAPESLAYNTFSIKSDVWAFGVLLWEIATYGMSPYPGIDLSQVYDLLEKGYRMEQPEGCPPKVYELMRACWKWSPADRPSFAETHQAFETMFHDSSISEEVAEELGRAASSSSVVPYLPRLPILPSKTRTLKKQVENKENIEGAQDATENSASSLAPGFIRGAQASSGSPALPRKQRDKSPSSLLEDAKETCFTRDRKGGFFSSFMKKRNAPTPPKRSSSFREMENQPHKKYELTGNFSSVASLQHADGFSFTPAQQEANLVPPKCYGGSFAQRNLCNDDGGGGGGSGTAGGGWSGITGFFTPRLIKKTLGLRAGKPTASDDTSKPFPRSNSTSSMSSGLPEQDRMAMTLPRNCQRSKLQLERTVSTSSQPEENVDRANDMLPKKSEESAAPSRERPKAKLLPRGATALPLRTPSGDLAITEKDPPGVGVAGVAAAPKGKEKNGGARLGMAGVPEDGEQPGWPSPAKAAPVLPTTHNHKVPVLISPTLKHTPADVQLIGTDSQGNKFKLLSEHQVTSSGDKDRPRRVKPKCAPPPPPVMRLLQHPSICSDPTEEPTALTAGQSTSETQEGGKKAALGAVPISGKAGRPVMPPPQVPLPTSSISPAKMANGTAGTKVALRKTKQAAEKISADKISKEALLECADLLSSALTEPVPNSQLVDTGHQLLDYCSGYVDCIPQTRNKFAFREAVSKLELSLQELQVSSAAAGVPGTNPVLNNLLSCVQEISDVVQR

Regarding `O=S(=O)(c1cccc2cnccc12)N1CCCC2(CCCNC2)C1` (centres undefined), in experiment [1], half-maximal inhibition (IC50) required 12.8 µM.
Consider `c1ccc(C2CCNC3(CCN(c4ncnc5[nH]cnc45)CC3)C2)cc1` (racemic), for which the inhibition in experiment [2] was 54%; in experiment [3], 32%; in experiment [4], 23%; in experiment [5] it was 47%; in experiment [6], 0%; in experiment [7] it was 12%. Besides, in experiment [8], the inhibition worked out at 14%.
`c1nc(N2CCC3(CCCNC3)CC2)c2nc[nH]c2n1` came in with an IC50 in experiment [1] of 1.8 µM.
Consider `c1ccc(CC2CCC3(CCN(c4ncnc5[nH]cnc45)CC3)NC2)cc1` (racemic), for which the inhibition came out at 61% in experiment [2]; 17% in experiment [3]; 18% in experiment [4]; 17% in experiment [5]; 12% in experiment [6]; 10% in experiment [7]. Further, the inhibition in experiment [8] is 12%.
In the case of `c1nc(N2CCC3(CCCCN3)CC2)c2nc[nH]c2n1`, the IC50 in experiment [1] came out at 18 µM.
With `c1ccc(CC2CCNC3(CCN(c4ncnc5[nH]cnc45)CC3)C2)cc1` (racemic), the inhibition amounted to 46% in experiment [2]; 29% in experiment [3]; 13% in experiment [4]; 59% in experiment [5]; 8% in experiment [6]; 2% in experiment [7]. In addition, the inhibition in experiment [8] turned out to be 8%.
